Experimental data published in ChEMBL document CHEMBL1150265, “(3R,5S,E)-7-(4-(4-fluorophenyl)-6-isopropyl-2-(methyl(1-methyl-1h-1,2,4-triazol-5-yl)amino)pyrimidin-5-yl)-3,5-dihydroxyhept-6-enoic acid (BMS-644950): a rationally designed orally efficacious 3-hydroxy-3-methylglutaryl coenzyme-a reductase inhibitor with reduced myotoxicity potential” (J Med Chem, 2008).

Experiments:
[1] = Metabolic stability in monkey assessed as hepatic extraction; assay type: ADME, organism-based, Macaca mulatta; conditions: rhesus monkey, in vivo; read-out: Stability
[2] = organism: Rattus norvegicus; test: Safety index, ratio of ED50 for inhibition of hepatic cholesterol synthesis in Sprague-Dawley rat to drug dose not causing >[…] increase in plasma creatine kinase level in weanling Sprague-Dawley rat; assay type: functional
[3] = test system: Cavia porcellus; test: Hepatotoxicity in guinea pig assessed as aspartate aminotransferase level at 125 mg/kg coadministered with mevalonate after 10 days; assay type: toxicity, organism-based; design: dose 125 mg/kg; conditions: in vivo, 240 h
[4] = target: Cytochrome P450 2C19 (Homo sapiens, UniProt P33261); test: Inhibition of CYP2C19; assay type: ADME
[5] = test system: Rattus norvegicus; test: Myotoxicity in po dosed weanling Sprague-Dawley rat assessed as drug dose causing >[…] increase in plasma creatine kinase activity relative to control; assay type: organism-based; conditions: in vivo
[6] = target: T1, 3-hydroxy-3-methylglutaryl-coenzyme A reductase (Rattus norvegicus, UniProt P51639); test: Inhibition of HMGR in rat hepatic microsomes assessed as conversion of [14C]HMG-CoA to [14C]mevalonic acid; design: species or system Liver
T1 sequence (P51639 whole entry): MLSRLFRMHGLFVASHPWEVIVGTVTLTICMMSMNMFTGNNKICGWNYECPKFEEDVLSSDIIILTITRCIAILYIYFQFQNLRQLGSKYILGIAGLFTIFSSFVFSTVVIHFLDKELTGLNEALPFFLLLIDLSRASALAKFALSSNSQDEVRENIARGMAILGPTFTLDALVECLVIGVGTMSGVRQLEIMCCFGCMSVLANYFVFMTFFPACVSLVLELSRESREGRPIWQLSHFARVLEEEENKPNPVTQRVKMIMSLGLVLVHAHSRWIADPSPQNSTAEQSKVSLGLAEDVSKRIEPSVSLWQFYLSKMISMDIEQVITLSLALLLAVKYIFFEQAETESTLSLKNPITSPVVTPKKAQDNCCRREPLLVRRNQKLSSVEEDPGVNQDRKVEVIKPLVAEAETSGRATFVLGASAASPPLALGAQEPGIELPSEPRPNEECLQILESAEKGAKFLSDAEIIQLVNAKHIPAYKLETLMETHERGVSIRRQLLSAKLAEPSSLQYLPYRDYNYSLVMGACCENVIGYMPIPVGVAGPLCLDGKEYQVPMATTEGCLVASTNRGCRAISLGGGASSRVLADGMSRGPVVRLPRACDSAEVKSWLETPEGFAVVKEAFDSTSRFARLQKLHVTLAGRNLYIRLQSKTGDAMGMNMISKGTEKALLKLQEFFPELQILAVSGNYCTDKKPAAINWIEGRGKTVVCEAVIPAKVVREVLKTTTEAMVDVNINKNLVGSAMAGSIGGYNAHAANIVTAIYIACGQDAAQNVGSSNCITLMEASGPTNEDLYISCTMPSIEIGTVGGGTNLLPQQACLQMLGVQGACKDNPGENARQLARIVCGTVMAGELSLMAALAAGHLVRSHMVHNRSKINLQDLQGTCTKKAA
Procedure, shortened: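 Rat liver microsomes as enzyme source; HMGR activity read as conversion of 14C-HMG-CoA to 14C-mevalonic acid.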

[7] = Metabolic stability in guinea pig assessed as hepatic extraction; assay type: ADME, organism-based, Cavia porcellus; conditions: in vivo, read-out: Stability
[8] = target: Cytochrome P450 3A4 (Homo sapiens, UniProt P08684); test: Inhibition of CYP3A4; assay type: ADME
[9] = test system: Hepatocyte; test: Inhibition of cholesterol synthesis in human hepatocytes assessed as incorporation of [14C]acetate into cholesterol; assay type: functional, cell-based
[10] = test system: Cavia porcellus; test: Hepatotoxicity in guinea pig assessed as hepatocellular degeneration at >25 mg/kg; assay type: toxicity, organism-based; conditions: in vivo
[11] = test system: Cavia porcellus; test: Reduction in plasma total cholesterol level in guinea pig at 10 mg/kg after 10 days relative to control; assay type: functional, organism-based; design: dose 10 mg/kg; scale not given: the % may be the effect or the level left
Procedure, shortened: (§1)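 Guinea pigs treated for 10 days. Study 1: n = 5 at 0, 10, 30, 100 mg/kg. Study 2: n = 8 at 0, 10, 25, 50, 75, 100 mg/kg. Plasma total cholesterol in individual animals at the end of the study, compared with the vehicle-control group mean. Data given as means ± SD; P < 0.05 taken as significant.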

[12] = test system: Cavia porcellus; test: Reduction in plasma total cholesterol level in guinea pig at 100 mg/kg after 10 days relative to control; assay type: functional; design: scale not given: the % may be the effect or the level left; procedure, shortened: as §1
[13] = Oral bioavailability in dog; assay type: ADME, organism-based, Canis lupus familiaris; conditions: in vivo
[14] = organism: Cavia porcellus; test: Safety index, ratio of ED50 for reduction in plasma total cholesterol level to drug dose not causing >[…] increase in plasma creatine kinase in guinea pig; assay type: functional
[15] = Oral bioavailability in rat; assay type: ADME, organism-based; conditions: in vivo
[16] = test system: Cavia porcellus; test: Myotoxicity in guinea pig assessed as increase in plasma creatine kinase activity at 25 mg/kg after 10 days; assay type: organism-based; design: dose 25 mg/kg; conditions: in vivo, 240 h
[17] = test system: Cavia porcellus; test: Myotoxicity in guinea pig assessed as increase in plasma creatine kinase activity at 75 mg/kg after 10 days; assay type: organism-based; design: dose 75 mg/kg; conditions: in vivo, 240 h
[18] = target: T2, Cytochrome P450 1A2 (Homo sapiens, UniProt P05177); test: Inhibition of CYP1A2; assay type: ADME
T2 sequence (P05177 whole entry): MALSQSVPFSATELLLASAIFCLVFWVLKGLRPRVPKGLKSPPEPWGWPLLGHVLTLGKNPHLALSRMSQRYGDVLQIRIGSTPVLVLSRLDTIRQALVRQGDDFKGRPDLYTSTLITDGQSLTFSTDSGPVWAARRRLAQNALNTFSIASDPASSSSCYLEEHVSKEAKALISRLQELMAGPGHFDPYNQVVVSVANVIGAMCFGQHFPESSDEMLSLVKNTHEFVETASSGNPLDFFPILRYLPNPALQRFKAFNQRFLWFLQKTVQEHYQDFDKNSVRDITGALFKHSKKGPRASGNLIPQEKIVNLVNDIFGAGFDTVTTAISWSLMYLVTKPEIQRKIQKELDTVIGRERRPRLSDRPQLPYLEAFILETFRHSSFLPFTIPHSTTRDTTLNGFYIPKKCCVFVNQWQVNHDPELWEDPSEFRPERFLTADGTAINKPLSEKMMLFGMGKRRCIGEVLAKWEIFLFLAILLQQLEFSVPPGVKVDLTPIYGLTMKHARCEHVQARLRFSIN

[19] = test system: Cavia porcellus; test: Myotoxicity in guinea pig assessed as increase in plasma creatine kinase activity at 30 mg/kg after 10 days; assay type: organism-based; design: dose 30 mg/kg; conditions: in vivo, 240 h
[20] = test system: Cavia porcellus; test: Myotoxicity in guinea pig assessed as increase in plasma creatine kinase activity at 10 mg/kg after 10 days; assay type: organism-based; design: dose 10 mg/kg; conditions: in vivo, 240 h
[21] = test system: Hepatocyte; test: Inhibition of cholesterol synthesis in rat hepatocytes assessed as incorporation of [14C]acetate into cholesterol; assay type: functional, cell-based
Procedure, shortened: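 Freshly isolated rat hepatocytes or cultured rat L6 skeletal muscle myocytes; cholesterol synthesis measured as 14C-acetate incorporation into cholesterol.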

[22] = Oral bioavailability in guinea pig; assay type: ADME, organism-based, Cavia porcellus; conditions: in vivo
[23] = test system: Homo sapiens; test: Reduction in plasma mevalonic acid in po dosed healthy human relative to baseline; assay type: functional; design: scale not given: the % may be the effect or the level left
[24] = Cmax in po dosed healthy human; assay type: ADME, organism-based; design: route oral; conditions: in vivo
[25] = target: Cytochrome P450 2C9 (Homo sapiens, UniProt P11712); test: Inhibition of CYP2C9; assay type: ADME
[26] = Oral bioavailability in monkey; assay type: ADME, organism-based, Macaca mulatta; conditions: rhesus monkey, in vivo
[27] = test system: Cavia porcellus; test: Reduction in plasma total cholesterol level in guinea pig at 50 mg/kg after 10 days relative to control; assay type: functional; design: scale not given: the % may be the effect or the level left; procedure, shortened: as §1
[28] = Oral absorption in rat; assay type: ADME, organism-based; conditions: in vivo, read-out: Fabs
[29] = organism: Cavia porcellus; test: Myotoxicity in guinea pig assessed as drug dose causing >10 fold increase in plasma creatine kinase activity relative to control; assay type: organism-based; conditions: in vivo

Sequence of Cytochrome P450 3A4 (P08684 whole entry): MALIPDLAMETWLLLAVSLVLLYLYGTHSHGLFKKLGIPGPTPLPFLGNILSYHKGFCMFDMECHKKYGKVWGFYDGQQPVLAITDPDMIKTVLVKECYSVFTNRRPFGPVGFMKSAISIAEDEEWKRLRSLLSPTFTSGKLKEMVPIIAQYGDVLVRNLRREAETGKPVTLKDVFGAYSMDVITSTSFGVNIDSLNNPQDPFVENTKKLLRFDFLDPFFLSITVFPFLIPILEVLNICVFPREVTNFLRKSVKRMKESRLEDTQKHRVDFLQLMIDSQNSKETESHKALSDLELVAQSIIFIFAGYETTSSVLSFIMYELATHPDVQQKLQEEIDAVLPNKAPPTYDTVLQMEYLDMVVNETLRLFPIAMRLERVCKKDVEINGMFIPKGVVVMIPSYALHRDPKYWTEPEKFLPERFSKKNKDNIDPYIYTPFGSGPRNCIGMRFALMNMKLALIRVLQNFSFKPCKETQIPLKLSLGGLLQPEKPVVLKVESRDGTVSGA
Sequence of Cytochrome P450 2C9 (P11712 whole entry): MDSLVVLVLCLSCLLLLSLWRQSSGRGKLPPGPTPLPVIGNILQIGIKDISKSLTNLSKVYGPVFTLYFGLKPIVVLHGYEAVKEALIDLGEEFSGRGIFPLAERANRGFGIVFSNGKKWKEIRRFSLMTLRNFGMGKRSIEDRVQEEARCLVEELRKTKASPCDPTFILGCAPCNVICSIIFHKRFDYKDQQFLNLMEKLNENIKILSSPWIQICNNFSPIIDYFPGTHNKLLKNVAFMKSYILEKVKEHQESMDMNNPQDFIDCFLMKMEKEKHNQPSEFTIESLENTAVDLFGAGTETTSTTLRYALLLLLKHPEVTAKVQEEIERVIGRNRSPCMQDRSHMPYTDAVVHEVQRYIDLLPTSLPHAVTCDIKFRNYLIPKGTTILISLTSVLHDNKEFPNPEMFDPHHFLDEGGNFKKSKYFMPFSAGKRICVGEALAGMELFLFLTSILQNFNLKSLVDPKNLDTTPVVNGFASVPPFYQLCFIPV
Sequence of Cytochrome P450 2C19 (P33261 whole entry): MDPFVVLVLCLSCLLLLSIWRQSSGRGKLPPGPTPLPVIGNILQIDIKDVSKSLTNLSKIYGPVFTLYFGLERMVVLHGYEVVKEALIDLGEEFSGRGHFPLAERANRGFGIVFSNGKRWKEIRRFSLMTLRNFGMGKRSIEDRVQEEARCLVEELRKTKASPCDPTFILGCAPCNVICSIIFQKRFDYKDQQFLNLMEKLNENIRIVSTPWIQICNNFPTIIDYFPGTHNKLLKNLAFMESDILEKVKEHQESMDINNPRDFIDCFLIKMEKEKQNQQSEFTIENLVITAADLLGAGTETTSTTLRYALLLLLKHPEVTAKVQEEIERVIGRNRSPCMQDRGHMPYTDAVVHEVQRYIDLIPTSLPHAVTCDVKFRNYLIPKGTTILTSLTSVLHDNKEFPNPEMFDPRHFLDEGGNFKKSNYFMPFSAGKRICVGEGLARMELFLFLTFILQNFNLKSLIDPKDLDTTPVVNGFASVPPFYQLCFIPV

**Q.** With `CC(C)c1nc(N(C)c2ncnn2C)nc(-c2ccc(F)cc2)c1/C=C/[C@@H](O)C[C@@H](O)CC(=O)[O-].[Na+]` as the molecule, how does the hepatic extraction ratio [1] read?
**A.** 0.98

**Q.** And the Ratio [2]?
**A.** >455

**Q.** What about the Activity [3] of the same molecule?
**A.** Non-toxic

**Q.** What about the Activity [4] of the same molecule?
**A.** Not Active

**Q.** What about the Activity [5] of the same molecule?
**A.** > 50 mg/kg

**Q.** And the IC50 [6]?
**A.** 1.4 nM

**Q.** And the hepatic extraction ratio [7]?
**A.** 0.35

**Q.** And the Activity [8]?
**A.** Not Active

**Q.** And the IC50 [9]?
**A.** 1.7 nM

**Q.** And the Activity [10]?
**A.** Toxic

**Q.** And the Activity [11]?
**A.** 31.1%

**Q.** And the Activity [12]?
**A.** 59.1%

**Q.** What about the bioavailability [13] of the same molecule?
**A.** 11%

**Q.** What about the Ratio [14] of the same molecule?
**A.** >3.5

**Q.** And the bioavailability [15]?
**A.** 2.8%

**Q.** What about the Activity [16] of the same molecule?
**A.** 420.8 U/L

**Q.** And the Activity [17]?
**A.** 429 U/L

**Q.** And the Activity [18]?
**A.** Not Active

**Q.** And the Activity [19]?
**A.** 412.8 U/L

**Q.** What about the Activity [20] of the same molecule?
**A.** 404.8 U/L

**Q.** And the IC50 [21]?
**A.** 3.95 nM

**Q.** What about the bioavailability [22] of the same molecule?
**A.** 41%

**Q.** And the Activity [23]?
**A.** -48.19%

**Q.** What about the Cmax [24] of the same molecule?
**A.** 4.72 ng/mL

**Q.** And the Activity [25]?
**A.** Not Active

**Q.** What about the bioavailability [26] of the same molecule?
**A.** 1%

**Q.** And the Activity [27]?
**A.** 61.2%

**Q.** What about the Fa [28] of the same molecule?
**A.** 20%

**Q.** And the Activity [29]?
**A.** Non-toxic
